From ChEMBL document CHEMBL5032506, “Identification of Transthyretin Tetramer Kinetic Stabilizers That Are Capable of Inhibiting the Retinol-Dependent Retinol Binding Protein 4-Transthyretin Interaction: Potential Novel Therapeutics for Macular Degeneration, Transthyretin Amyloidosis, and Their Common Age-Related Comorbidities” (J Med Chem, 2021)
Active and inactive are the calls of the source. The calls are words filed in the database; no cut-off is given here.

What was measured:
Mus musculus [1] = test: Reduction in serum RBP4 level in mouse measured at 25 mg/kg, po after 6 hrs; type: functional
Summary of the method: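 Balb/c mice given a single oral dose, 25 mg/kg, in 0.9% NaCl/2% Tween 80, with a vehicle group. […] Three to eight mice per group; mean ± SD.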

Mus musculus [2] = test: Reduction in serum RBP4 level in mouse measured at 25 mg/kg, po after 2 hrs
Transthyretin [3] = target: T1, Transthyretin (Homo sapiens, UniProt P02766); test: Stabilization of human plasma TTR assessed as inhibition of formation of high molecular weight forms of TTR with acetate buffer at pH 4 by measured at 50 uM after 72 hrs by acid-induced aggregation assay; type: cell-free
Mus musculus [4] = test: Reduction in serum RBP4 level in mouse measured at 25 mg/kg, po after 1 hr
Transthyretin [5] = target: T1, Transthyretin; test: Stabilization of human plasma TTR assessed as supression of low pH mediated TTR aggregate formation at 50 uM using pH 4 buffer; type: cell-free
Transthyretin [6] = target: T1, Transthyretin; test: Stabilization of human plasma TTR assessed as supression of low pH mediated TTR aggregate formation at 50 uM using pH 4.0 buffer
Mus musculus [7] = test: Effect of TTR level in po dosed mouse serum; type: functional, organism-based
Transthyretin [8] = target: T1, Transthyretin; test: Stabilization of human plasma TTR assessed as increase in dimer band intensity at 50 uM measured after 72 hrs by Western blotting analysis; type: cell-free
[9] = target: Retinol-binding protein 4 (Homo sapiens, UniProt P02753); test: Displacement of [3H]-all trans retinol from human urine biotinylated RBP4 incubated for 16 hrs measured by Scintillation Proximity Assay
[10] = Plasma protein binding in human; type: ADME, cell-free
Cytochrome P450 3A4 = Cytochrome P450 3A4 (Homo sapiens, UniProt P08684); test: (§1) Inhibition of CYP3A4 (unknown origin) at 10 uM relative to control; type: ADME; settings: 10 µM
Cytochrome P450 3A4, sequence (P08684 whole entry): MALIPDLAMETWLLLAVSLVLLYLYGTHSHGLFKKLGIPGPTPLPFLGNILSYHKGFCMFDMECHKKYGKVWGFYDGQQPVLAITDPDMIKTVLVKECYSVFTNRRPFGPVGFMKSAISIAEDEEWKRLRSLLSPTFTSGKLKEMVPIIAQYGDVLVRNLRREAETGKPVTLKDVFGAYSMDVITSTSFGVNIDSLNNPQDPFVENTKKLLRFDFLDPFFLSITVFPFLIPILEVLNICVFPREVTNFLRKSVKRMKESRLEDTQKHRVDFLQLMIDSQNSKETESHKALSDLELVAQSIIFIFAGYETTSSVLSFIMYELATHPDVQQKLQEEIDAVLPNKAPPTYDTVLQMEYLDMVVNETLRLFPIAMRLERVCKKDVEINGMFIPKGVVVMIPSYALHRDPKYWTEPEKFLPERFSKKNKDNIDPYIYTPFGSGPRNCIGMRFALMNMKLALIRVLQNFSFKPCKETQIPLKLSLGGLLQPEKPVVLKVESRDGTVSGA

[11] = Microsomal stability in rat liver microsomes assessed as parent compound remaining measured after 30 min; type: ADME, Microsome; settings: 0.5 h
CYP2C9 = CYP2C9 (Homo sapiens, UniProt P11712); test: Inhibition of CYP2C9 (unknown origin) at 10 uM relative to control; type: ADME
CYP2C9, sequence (P11712 whole entry): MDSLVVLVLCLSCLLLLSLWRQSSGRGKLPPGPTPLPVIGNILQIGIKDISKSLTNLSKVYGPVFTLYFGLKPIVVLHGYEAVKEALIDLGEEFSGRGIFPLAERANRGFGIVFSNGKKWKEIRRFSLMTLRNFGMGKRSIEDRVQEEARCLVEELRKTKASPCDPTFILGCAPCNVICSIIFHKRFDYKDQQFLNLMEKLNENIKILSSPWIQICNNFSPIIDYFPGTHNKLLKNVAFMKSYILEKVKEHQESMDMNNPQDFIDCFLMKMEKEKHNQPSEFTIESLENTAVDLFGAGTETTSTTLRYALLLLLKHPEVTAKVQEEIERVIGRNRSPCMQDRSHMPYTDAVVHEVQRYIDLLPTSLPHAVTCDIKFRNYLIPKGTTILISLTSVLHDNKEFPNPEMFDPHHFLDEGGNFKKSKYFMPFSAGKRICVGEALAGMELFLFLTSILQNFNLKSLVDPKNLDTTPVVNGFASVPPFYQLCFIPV

CYP2C19 = CYP2C19 (Homo sapiens, UniProt P33261); test: (§2) Inhibition of CYP2C19 (unknown origin) at 10 uM relative to control; type: ADME
CYP2C19, sequence (P33261 whole entry): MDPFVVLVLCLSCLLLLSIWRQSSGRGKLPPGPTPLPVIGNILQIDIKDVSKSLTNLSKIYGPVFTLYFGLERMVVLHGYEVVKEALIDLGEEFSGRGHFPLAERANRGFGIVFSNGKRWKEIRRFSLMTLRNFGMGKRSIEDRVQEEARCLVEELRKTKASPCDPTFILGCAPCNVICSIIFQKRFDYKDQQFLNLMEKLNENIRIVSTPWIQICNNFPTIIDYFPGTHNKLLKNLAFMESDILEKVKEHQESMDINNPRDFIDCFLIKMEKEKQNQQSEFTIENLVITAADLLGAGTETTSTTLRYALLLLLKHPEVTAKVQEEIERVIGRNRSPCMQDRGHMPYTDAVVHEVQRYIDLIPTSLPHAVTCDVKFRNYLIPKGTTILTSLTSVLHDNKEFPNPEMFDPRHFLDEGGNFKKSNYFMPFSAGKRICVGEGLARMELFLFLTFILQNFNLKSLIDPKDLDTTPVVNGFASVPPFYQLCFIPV

[12] = Solubility of the compound at pH 7.4 in PBS; type: physicochemical
Summary of the method: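 Kinetic solubility in PBS, pH 7.4. Values above 200 μM are capped at the top assay concentration, 200 μM.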

[13] = Plasma protein binding in rat; type: ADME, cell-free
CYP2D6 = CYP2D6 (Homo sapiens, UniProt P10635); test: Inhibition of CYP2D6 (unknown origin) at 10 uM relative to control; type: ADME
CYP2D6, sequence (P10635 whole entry): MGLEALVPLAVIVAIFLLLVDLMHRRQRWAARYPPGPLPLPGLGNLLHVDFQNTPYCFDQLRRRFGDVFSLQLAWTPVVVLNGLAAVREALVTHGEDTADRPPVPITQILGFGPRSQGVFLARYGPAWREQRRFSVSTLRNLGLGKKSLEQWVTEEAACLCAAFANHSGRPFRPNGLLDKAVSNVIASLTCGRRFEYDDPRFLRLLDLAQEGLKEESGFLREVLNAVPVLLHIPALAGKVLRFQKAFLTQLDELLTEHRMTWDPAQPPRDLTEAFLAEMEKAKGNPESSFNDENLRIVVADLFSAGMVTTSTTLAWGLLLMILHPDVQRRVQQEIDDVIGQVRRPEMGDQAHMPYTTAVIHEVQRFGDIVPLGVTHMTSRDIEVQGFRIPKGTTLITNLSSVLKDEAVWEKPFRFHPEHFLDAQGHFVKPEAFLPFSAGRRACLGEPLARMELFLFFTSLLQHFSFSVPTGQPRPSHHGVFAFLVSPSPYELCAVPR

Cytochrome P450 2C19 = Cytochrome P450 2C19 (Homo sapiens, UniProt P33261); test: as §2; type: ADME; settings: 10 µM
Cytochrome P450 2C19, sequence (P33261 whole entry): as the sequence (P33261 whole entry) above

CYP3A4 = CYP3A4 (Homo sapiens, UniProt P08684); test: as §1; type: ADME
CYP3A4, sequence (P08684 whole entry): as the sequence (P08684 whole entry) above

[14] = Microsomal stability in human liver microsomes assessed as parent compound remaining measured after 30 min; type: ADME, Microsome; settings: 0.5 h
[15] = Microsomal stability in human liver microsomes assessed as intrinsic clearance; type: ADME, Microsome
Transthyretin [16] = target: T1, Transthyretin; test: Binding affinity to human plasma TTR tetramer assessed as displacement of diclofenac-coupled FITC by fluorescence polarization assay; type: cell-free
[17] = Disruption of retional-induced bacterially expressed MBP-tagged RBP4-TTR (unknown origin) protein-protein interaction measured by d2 dye based HTFR assay; parameters: species or system Homo sapiens
[18] = Volume of distribution at steady state in male CD-1 mouse at 2 mg/kg, iv; type: ADME, organism-based; settings: in vivo, read-out: Vdss
Summary of the method: (§3)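 Adult male CD-1 mice, drug naïve, three per group; single 2 mg/kg IV bolus in 3% dimethylacetamide/45% PEG300/12% ethanol/40% sterile water. Compound measured in blood over time. CL is total body clearance, t1/2 is the terminal elimination phase half-life, Vss is volume of distribution at steady state. Reported as mean (SD).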

[19] = target: T2, Peroxisome proliferator-activated receptor gamma (Homo sapiens, UniProt P37231); test: Activity at PPARgamma (unknown origin)
T2 sequence (P37231 whole entry): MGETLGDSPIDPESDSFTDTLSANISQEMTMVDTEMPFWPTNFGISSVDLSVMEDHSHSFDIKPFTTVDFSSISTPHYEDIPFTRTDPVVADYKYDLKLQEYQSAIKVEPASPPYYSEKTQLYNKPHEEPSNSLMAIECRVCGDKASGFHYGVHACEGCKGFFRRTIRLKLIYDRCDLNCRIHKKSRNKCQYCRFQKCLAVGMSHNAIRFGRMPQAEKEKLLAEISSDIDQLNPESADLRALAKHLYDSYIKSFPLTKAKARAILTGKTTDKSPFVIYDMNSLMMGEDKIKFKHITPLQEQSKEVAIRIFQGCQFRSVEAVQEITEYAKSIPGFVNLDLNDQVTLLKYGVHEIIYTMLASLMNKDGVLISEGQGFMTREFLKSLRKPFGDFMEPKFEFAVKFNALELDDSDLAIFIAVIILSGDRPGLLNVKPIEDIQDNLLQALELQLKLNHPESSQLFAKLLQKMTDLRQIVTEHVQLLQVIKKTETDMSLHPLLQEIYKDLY

[20] = Microsomal stability in mouse liver microsomes assessed as parent compound remaining measured after 30 min; type: ADME, Microsome; settings: 0.5 h
[21] = Cmax in male CD-1 mouse at 5 mg/kg, po; type: ADME, organism-based; parameters: route oral, dose 5 mg/kg; settings: in vivo
Summary of the method: (§4)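 Groups of three drug-naive adult male CD-1 mice; IV dose 2 mg/kg in 3% dimethylacetamide/45% PEG300/12% ethanol/40% sterile water; PO dose 5 mg/kg in 2% Tween 80 in 0.9% saline. Compound measured in blood; AUC_last to last quantifiable time point, AUC_INF extrapolated to infinity; Cmax is maximum observed blood concentration. Mean (SD).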

[22] = Clearance in male CD-1 mouse at 2 mg/kg, iv; type: ADME, organism-based; settings: in vivo; summary of the method: as §3
in vivo = settings: male, CD-1, mouse, iv, 2 mg/kg
[23] = Half life in male CD-1 mouse at 2 mg/kg, iv; type: ADME, organism-based; settings: in vivo; summary of the method: as §3
[24] = Half life in male CD-1 mouse at 5mg/kg, po; type: ADME, organism-based; settings: in vivo
Summary of the method: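 Adult male CD-1 mice, drug naïve, three per group; single 5 mg/kg oral dose in 2% Tween 80 in 0.9% saline. Blood compound levels followed over time; apparent terminal-phase half-life reported as mean (SD).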

[25] = AUClast in male CD-1 mouse at 5 mg/kg, po; type: ADME, organism-based; parameters: time 0 - last, route oral, dose 5 mg/kg; settings: in vivo; summary of the method: as §4
Mus musculus [26] = test: Reduction in serum RBP4 level in mouse measured at 25 mg/kg, po administered as single dose measured after 2 hrs; type: functional
[27] = AUClast in male CD-1 mouse at 2 mg/kg, iv; type: ADME, organism-based; parameters: route intravenous, time 0 - last, dose 2 mg/kg; settings: in vivo; summary of the method: as §4
[28] = AUC in male CD-1 mouse at 2 mg/kg, iv; type: ADME, organism-based; parameters: dose 2 mg/kg; settings: in vivo; summary of the method: as §4
[29] = target: Voltage-gated inwardly rectifying potassium channel KCNH2 (Homo sapiens, UniProt Q12809); test: Inhibition of human ERG
Voltage-gated inwardly rectifying potassium channel KCNH2, sequence (Q12809 whole entry): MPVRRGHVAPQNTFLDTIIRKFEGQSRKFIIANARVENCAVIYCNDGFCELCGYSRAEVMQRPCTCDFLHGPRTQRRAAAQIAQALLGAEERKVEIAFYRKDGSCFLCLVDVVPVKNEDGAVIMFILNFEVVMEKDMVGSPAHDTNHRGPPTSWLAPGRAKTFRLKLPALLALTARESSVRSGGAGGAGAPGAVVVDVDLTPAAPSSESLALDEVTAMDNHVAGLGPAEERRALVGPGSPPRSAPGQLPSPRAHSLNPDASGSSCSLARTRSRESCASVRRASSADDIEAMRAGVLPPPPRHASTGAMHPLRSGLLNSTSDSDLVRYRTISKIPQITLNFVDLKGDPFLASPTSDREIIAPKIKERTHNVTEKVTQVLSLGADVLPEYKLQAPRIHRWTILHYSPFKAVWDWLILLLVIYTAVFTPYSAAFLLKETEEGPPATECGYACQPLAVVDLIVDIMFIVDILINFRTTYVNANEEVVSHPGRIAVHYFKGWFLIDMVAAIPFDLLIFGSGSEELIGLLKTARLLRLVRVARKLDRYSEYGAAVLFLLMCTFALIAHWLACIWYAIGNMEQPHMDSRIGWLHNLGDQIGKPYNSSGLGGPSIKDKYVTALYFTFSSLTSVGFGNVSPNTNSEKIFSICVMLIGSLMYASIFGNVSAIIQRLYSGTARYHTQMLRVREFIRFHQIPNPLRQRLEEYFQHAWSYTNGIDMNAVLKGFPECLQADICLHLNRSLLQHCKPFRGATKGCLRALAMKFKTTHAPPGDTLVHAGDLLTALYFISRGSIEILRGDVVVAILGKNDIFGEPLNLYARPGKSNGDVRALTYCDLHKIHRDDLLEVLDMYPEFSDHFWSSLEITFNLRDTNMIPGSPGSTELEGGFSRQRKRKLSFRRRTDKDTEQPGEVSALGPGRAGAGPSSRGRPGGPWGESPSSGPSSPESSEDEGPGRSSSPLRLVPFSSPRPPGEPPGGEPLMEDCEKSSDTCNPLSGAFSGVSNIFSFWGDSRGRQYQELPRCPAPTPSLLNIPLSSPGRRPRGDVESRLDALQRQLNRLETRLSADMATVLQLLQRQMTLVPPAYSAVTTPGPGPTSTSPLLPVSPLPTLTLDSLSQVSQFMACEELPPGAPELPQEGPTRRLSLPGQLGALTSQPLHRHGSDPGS

[30] = AUC (infinity) in male CD-1 mouse at 5 mg/kg, po; type: ADME, organism-based; parameters: time infinity, route oral, dose 5 mg/kg; settings: in vivo; summary of the method: as §4

Cc1n[nH]c(C)c1N1CCN(c2cc(C(=O)O)ccc2F)CC1 [listing 1 of 3 here]
inhibition in vivo at 25 mg/kg (Mus musculus [1]): 81%

Cc1n[nH]c(C)c1N1CCN(c2cc(C(=O)O)ccc2F)CC1 [listing 2 of 3 here]
inhibition (Mus musculus [2]): Active | Activity (Transthyretin [3]): Active | inhibition (Mus musculus [4]): Active | Activity (Transthyretin [5]): Active | Activity (Transthyretin [6]): Active | Activity (Mus musculus [7]): inactive | Activity (Transthyretin [8]): Active

O=C(O)c1ccc2nc(-c3cc(Cl)cc(Cl)c3)oc2c1
Activity (Transthyretin [3]): Active | IC50 [9]: > 30 µM | Activity (Transthyretin [8]): Active

Cc1n[nH]c(C)c1N1CCN(c2cccc(C(=O)O)c2F)CC1
IC50 [9]: > 3 µM

Cc1cc(F)c(N2CCN(c3c(C)n[nH]c3C)CC2)cc1C(=O)O
PPB [10]: 87% | inhibition (INH) (Cytochrome P450 3A4): 31.7% | IC50 [9]: > 3 µM | Stability [11]: 105% | inhibition at 10 µM (CYP2C9): 1.1% | inhibition at 10 µM (CYP2C19): -3% | solubility kinetic [12]: ≥ 200 µM | PPB [13]: 93% | inhibition at 10 µM (CYP2D6): 9.2%

Cc1n[nH]c(C)c1N1CCN(c2cc(C(=O)O)ccc2Cl)CC1
inhibition (INH) (Cytochrome P450 3A4): 19.5% | IC50 [9]: > 3 µM | inhibition at 10 µM (CYP2C9): 25.2% | inhibition (INH) (Cytochrome P450 2C19): 1.85% | solubility kinetic [12]: ≥ 200 µM | PPB [13]: 89% | inhibition at 10 µM (CYP2D6): 10%

Cc1ccc(C(=O)O)cc1N1CCN(c2c(C)n[nH]c2C)CC1
inhibition at 10 µM (CYP3A4): -5.2% | IC50 [9]: > 3 µM | inhibition at 10 µM (CYP2C9): 56.2% | inhibition at 10 µM (CYP2C19): 0.06% | solubility kinetic [12]: ≥ 200 µM | inhibition at 10 µM (CYP2D6): 7.34%

Cc1n[nH]c(C)c1N1CCN(c2cccc(C(=O)O)c2)CC1
IC50 [9]: > 30 µM

Cc1n[nH]c(C)c1N1CCN(c2cc(-c3nn[nH]n3)ccc2F)CC1
Stability [14]: 71.4% | CLH [15]: 18.4 µL/min/mg | inhibition (INH) (Cytochrome P450 3A4): 18.9% | IC50 [9]: > 3 µM | inhibition at 10 µM (CYP2C9): 26.3% | inhibition at 10 µM (CYP2C19): -4.8% | solubility kinetic [12]: ≥ 200 µM | PPB [13]: 94% | inhibition at 10 µM (CYP2D6): 0.8%

Cc1n[nH]c(C)c1N1CCN(c2cc(F)cc(C(=O)O)c2)CC1
IC50 [9]: > 3 µM

Cc1n[nH]c(C)c1N1CCN(c2cc(C(=O)O)ccc2I)CC1
IC50 (Transthyretin [16]): 0.19 µM | IC50 [17]: 2.65 µM

Cc1n[nH]c(C)c1N1CCN(c2cc(C(=O)O)ccc2F)CC1 [listing 3 of 3 here]
Vd [18]: 2.18 L/kg | EC50 [19]: > 30 µM | Stability [20]: 102% | Cmax [21]: 1560 ng/mL | PPB [10]: 83% | inhibition at 10 µM (CYP3A4): -2.2% | clearance [22]: 5.9 mL/min/kg | IC50 [9]: > 3 µM | C0 (in vivo): 1620 ng/mL | half-life [23]: 5.08 h | inhibition at 10 µM (CYP2C9): 10.4% | half-life [24]: 5.38 h | AUC(0-t) [25]: 16000 ng·h/mL | inhibition in vivo at 25 mg/kg (Mus musculus [26]): 66% | AUC(0-t) [27]: 6210 ng·h/mL | AUC [28]: 6240 ng·h/mL | IC50 [29]: > 30 µM | AUC(0-inf) [30]: 16100 ng·h/mL | inhibition at 10 µM (CYP2D6): 8.1%

O=C(O)c1ccc(F)c(N2CCN(c3nn[nH]n3)CC2)c1
IC50 (Transthyretin [16]): > 30 µM | IC50 [9]: > 3 µM

Cc1n[nH]c(C)c1N1CCC2(CCN(c3cc(C(=O)O)ccc3F)C2)C1 (racemic)
IC50 (Transthyretin [16]): 1.08 µM | IC50 [9]: > 3 µM

Cc1n[nH]c(C)c1CCCOc1cc(C(=O)O)ccc1F [ACORAMIDIS]
IC50 [9]: > 30 µM

Cc1n[nH]c(C)c1N1CC2(CN(c3cc(C(=O)O)ccc3F)C2)C1
IC50 (Transthyretin [16]): > 30 µM | IC50 [9]: > 3 µM

Cc1noc(C)c1N1CCN(c2cc(C(=O)O)ccc2F)CC1
IC50 [9]: > 3 µM

Cc1n[nH]c(C)c1N1CCN(c2cc(C(N)=O)ccc2F)CC1
IC50 [9]: > 3 µM

Cc1n[nH]c(C)c1N1CCN(c2ccc(F)c(C(=O)O)c2)CC1
IC50 [9]: > 3 µM

Cc1n[nH]c(C)c1N1CCN(c2cc(C(=O)O)ccc2C(F)(F)F)CC1
PPB [10]: 86% | inhibition (INH) (Cytochrome P450 3A4): 14.8% | IC50 [9]: > 3 µM | inhibition at 10 µM (CYP2C9): 17.1% | inhibition (INH) (Cytochrome P450 2C19): 2.3% | solubility kinetic [12]: ≥ 200 µM | inhibition at 10 µM (CYP2D6): 5.9%

O=C(O)c1ccc(F)c(N2CCN(c3ccccc3C(F)(F)F)CC2)c1
IC50 (Transthyretin [16]): 1.7 µM | IC50 [9]: > 3 µM

Cc1n[nH]c(C)c1N1C[C@H]2CN(c3cc(C(=O)O)ccc3F)C[C@H]2C1
IC50 (Transthyretin [16]): 2.82 µM | IC50 [9]: > 3 µM
